ChEMBL document CHEMBL2321820, “Discovery of HSD-621 as a Potential Agent for the Treatment of Type 2 Diabetes” (ACS Med Chem Lett, 2013)

Tests used:
Mus musculus [1] = organism: Mus musculus; assay: Antidiabetic activity in C57B6 DIO mouse assessed as reduction in fasting insulin level at 0.3 mg/g of food after 31 days by HPLC analysis relative to untreated control; format: functional; set-up: scale not given: the % may be the effect or the level left
How it was run: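 Male C57B6 mice, 5.5–7 months old, kept on a 35.5% fat diet for 4 months. Compound was mixed into food at 0.3 mg drug/g food for 31 days. Controls received diet 12492. Glucose and insulin were measured fed and fasting.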

Mus musculus [2] = organism: Mus musculus; assay: Toxicity in C57B6 DIO mouse assessed as body weight change at 0.3 mg/g of food after 31 days relative to untreated control; format: organism-based; details: in vivo, po, 744 h
[3] = molecular target: T1, Peroxisome proliferator-activated receptor delta (Homo sapiens, UniProt Q03181); assay: Inhibition of PPARbeta (unknown origin)
T1 sequence (Q03181 whole entry): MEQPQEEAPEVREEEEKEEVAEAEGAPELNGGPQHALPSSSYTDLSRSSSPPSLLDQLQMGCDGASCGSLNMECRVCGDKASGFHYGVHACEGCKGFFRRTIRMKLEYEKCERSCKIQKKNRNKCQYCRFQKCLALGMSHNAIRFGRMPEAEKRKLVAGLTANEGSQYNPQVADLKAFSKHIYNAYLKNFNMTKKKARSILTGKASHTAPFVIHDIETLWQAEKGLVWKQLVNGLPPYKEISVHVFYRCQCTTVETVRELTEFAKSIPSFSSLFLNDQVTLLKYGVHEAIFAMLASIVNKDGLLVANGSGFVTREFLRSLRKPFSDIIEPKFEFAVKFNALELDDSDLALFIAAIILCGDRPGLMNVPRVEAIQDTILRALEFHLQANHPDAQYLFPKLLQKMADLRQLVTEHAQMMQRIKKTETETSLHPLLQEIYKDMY

Canis familiaris = assay: Toxicity in dog at 100 to 1000 mg/kg; format: organism-based, Canis lupus familiaris; set-up: dose 100-1000 mg/kg; details: in vivo
How it was run: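 Dogs were dosed at 100, 300 and 1000 mg/kg in a 14-day safety assessment and metabolism study.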

[4] = Half life in Sprague-Dawley rat at 10 mg/kg, po; format: ADME, organism-based; set-up: dose 10 mg/kg, route oral; details: in vivo
How it was run: (§1)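 SD rats received 2 mg/kg iv in 50% DMSO/50% PEG200, or 10 mg/kg po in 2% Tween/0.5% methyl cellulose in water. PK parameters come from each route.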

[5] = Half life in C57B6 mouse at 10 mg/kg, po; format: ADME, organism-based; set-up: dose 10 mg/kg, route oral; details: in vivo
How it was run: (§2)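 Male C57B6 mice. IV dose of 2 mg/kg in 50% DMSO/50% PEG200. Oral dose of 10 mg/kg in 2% Tween/0.5% methyl cellulose in water. Values are PK parameters from the iv and po arms.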

[6] = Cmax in C57B6 mouse at 10 mg/kg, po; format: ADME, organism-based; set-up: dose 10 mg/kg, route oral; details: in vivo; how it was run: as §2
[7] = Half life in Sprague-Dawley rat at 2 mg/kg, iv; format: ADME, organism-based; set-up: dose 2 mg/kg, route intravenous; details: in vivo; how it was run: as §1
[8] = AUC in C57B6 mouse at 2 mg/kg, iv; format: ADME, organism-based; set-up: dose 2 mg/kg, route intravenous; details: plasma; how it was run: as §2
[9] = Volume of distribution at steady state in Sprague-Dawley rat at 2 mg/kg, iv; format: ADME, organism-based; set-up: dose 2 mg/kg, route intravenous; details: in vivo, read-out: Vdss
How it was run: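 Sprague-Dawley rats given a single iv dose of 2 mg/kg in 50% DMSO/50% PEG200. A separate oral arm received 10 mg/kg in 2% Tween/0.5% methyl cellulose in water.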

[10] = Clearance in C57B6 mouse at 2 mg/kg, iv; format: ADME, organism-based; set-up: dose 2 mg/kg, route intravenous; details: in vivo; how it was run: as §2
[11] = Half life in rat liver microsomes; format: ADME, Microsome
[12] = molecular target: T2, 11-beta-hydroxysteroid dehydrogenase type 2 (Homo sapiens, UniProt P80365); assay: Inhibition of human 11beta-HSD2 expressed in CHO cells using […] as substrate incubated for 30 mins prior to substrate addition measured after 120 mins by scintillation counting analysis; format: cell-based
T2 sequence (P80365 whole entry): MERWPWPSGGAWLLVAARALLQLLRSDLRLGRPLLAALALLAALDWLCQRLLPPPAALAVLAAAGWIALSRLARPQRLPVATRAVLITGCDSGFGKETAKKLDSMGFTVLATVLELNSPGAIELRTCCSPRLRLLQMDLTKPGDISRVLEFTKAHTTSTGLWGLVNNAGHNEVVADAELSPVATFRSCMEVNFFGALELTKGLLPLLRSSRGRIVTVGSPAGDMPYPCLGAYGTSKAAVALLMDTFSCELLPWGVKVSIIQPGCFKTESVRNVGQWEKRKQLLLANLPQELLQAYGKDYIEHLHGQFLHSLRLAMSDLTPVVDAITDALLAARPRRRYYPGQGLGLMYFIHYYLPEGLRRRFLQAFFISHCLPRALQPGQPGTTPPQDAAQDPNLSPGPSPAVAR

Mus musculus [13] = assay: Ex vivo inhibition of 11beta-HSD1 in C57B16 mouse epididymal fat assessed as conversion of [3H]-cortisone to [3H]-cortisol at 10 mg/kg, po after 5 hrs by HPLC analysis relative to vehicle-treated control; format: functional
How it was run: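 Mice were dosed orally at 10 mg/kg. Epididymal fat was collected 5 h after dosing for the ex vivo readout.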

[14] = molecular target: 11-beta-hydroxysteroid dehydrogenase 1 (Mus musculus, UniProt P50172); assay: Inhibition of mouse 11beta-HSD1 expressed in CHO cells […] incubated for 30 mins prior to substrate addition measured after 120 mins by chemiluminescence assay; format: cell-based
Chain of 11-beta-hydroxysteroid dehydrogenase 1 (P50172 whole entry): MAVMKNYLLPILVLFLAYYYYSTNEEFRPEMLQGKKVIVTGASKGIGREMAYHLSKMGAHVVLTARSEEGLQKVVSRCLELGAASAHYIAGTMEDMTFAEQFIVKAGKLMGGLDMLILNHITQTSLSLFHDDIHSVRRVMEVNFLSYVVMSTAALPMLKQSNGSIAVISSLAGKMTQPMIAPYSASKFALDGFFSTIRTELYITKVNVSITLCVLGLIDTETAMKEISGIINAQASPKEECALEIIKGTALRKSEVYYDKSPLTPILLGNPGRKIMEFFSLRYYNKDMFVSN
How it was run: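 Cell-based assay run in duplicate. Compounds were tested as 11-point 2-fold dilutions, and IC50 was derived. Lower assay threshold was 10 nM.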

[15] = AUC in Beagle dog at 5 mg/kg, po; details: plasma
[16] = Tmax in Beagle dog at 5 mg/kg, po; details: in vivo
[17] = Half life in Beagle dog at 5 mg/kg, po; details: in vivo
[18] = Oral bioavailability in Beagle dog at 5 mg/kg; details: in vivo

IC50 [3]: > 100 µM | half-life [4]: 3.3 h | half-life [5]: 4.8 h | Cmax [6]: 987 ng/mL | half-life [7]: 8.6 h | AUC [8]: 3600 ng·h/mL | Vd [9]: 3.8 L/kg | clearance [10]: 9 mL/min/kg | half-life [11]: > 0.5 h | IC50 [12]: > 100 µM | IC50 [14]: 0.01 µM | AUC [15]: 43500 ng·h/mL | Tmax [16]: 2.8 h | half-life [17]: 17.2 h | bioavailability [18]: 54%
SMILES: C[C@@H]1CN(c2ccc(F)cc2C(F)(F)F)CCN1S(=O)(=O)c1ccc([C@@](O)(C(N)=O)C(F)(F)F)s1
Activity (Mus musculus [1]): 33% | Activity (Mus musculus [2]): Non-toxic | Activity (Canis familiaris): Non-toxic | inhibition in vivo at 10 mg/kg (Mus musculus [13]): 75%
